Screening data deposited in PubChem by several laboratories.
Hits are enriched below; roughly 4.3% of the tested compounds scored in any of these assays.
PREPL inh: inhibits the human prolyl oligopeptidase-like enzyme; recombinant PREPL, fluorescence polarization activity-based probe; inhibition, % at 5.96 µM; 320,000 compounds, 0.68% hits; in the data active = inhibition above about 43%
SUMO HTRF inh: inhibitors of human SUMOylation (UBC9). P63279. HTRF SUMOylation assay, SAE1/SAE2 + UBC9, in vitro. inhibition, % at 35 µM. 290,000 compounds, 0.36% hits; in the data active = inhibition above about 50%, passing the limit was not always enough
UBC13 inh: human UBC13 polyubiquitination inhibition; UBC13 polyubiquitin chain formation, TR-FRET; inhibition, % at 20 µM; 330,000 compounds, 0.47% hits; AID 485273; in the data active = inhibition above about 45%, passing the limit was not always enough
ALR H2O2 inh: inhibitors of human sulfhydryl oxidase ALR | inhibition, % (concentration not given with the values) | P55789 | 290,000 compounds, 3.8% hits | purified ALR, DTT oxidation, H2O2 HRP-luminol luminescence;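 active = mean replicate inhibition above about 79%, with every replicate also reaching it, limit read from the data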
Target sequence (P55789 whole entry, looked up): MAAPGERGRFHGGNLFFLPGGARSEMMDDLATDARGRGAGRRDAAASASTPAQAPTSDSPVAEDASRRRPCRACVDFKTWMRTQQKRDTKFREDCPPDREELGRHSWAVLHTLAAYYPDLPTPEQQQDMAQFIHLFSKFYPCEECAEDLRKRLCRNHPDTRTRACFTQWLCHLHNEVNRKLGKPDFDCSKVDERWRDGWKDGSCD
Rin1-Abl PPI inh: blocks binding of human Rin1 to Abl. P00519+Q13671. inhibition, % at 7.35 µM. TR-FRET Rin1/Abl binding, biochemical. 360,000 compounds, 0.4% hits; in the data active = inhibition above about 5%, passing the limit was not always enough
RBBP9 inhibitor: human RBBP9 hydrolase inhibition. recombinant RBBP9, FP-Rh probe fluorescence polarization. 220,000 compounds, 0.2% hits. inhibition, % at 7.94 µM. O75884. AID 1515;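 active = inhibition above the campaign mean of all tested compounds plus 3 SD, cut at about 14% in these data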
Target sequence (O75884 whole entry, looked up): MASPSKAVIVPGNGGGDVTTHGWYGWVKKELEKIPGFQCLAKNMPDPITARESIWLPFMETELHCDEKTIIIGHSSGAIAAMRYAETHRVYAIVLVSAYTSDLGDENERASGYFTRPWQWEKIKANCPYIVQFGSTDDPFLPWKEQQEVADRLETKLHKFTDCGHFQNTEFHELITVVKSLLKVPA
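Test system – recombinant human RBBP9 · Input – RBBP9 2.5 µM in dispensing solution, pre-mixing · Medium – Tris buffer pH 8.0, NaCl, Pluronic · Schedule – preincubation 30 min plus labeling 45 min at 25 °C · Measured by – fluorescence polarization · Measure – % inhibition · Controls – DMSO and no-protein wells · Replicates – one well per compound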
Numbers stand for hits; . = inactive; / = not tested or not shown.

SMILES	PREPL inh	SUMO HTRF inh	UBC13 inh	ALR H2O2 inh	Rin1-Abl PPI inh	RBBP9 inhibitor
COC(=O)Cc1[nH]n(-c2nc3ccccc3s2)c(=O)c1C(C)=O	.	.	.	98	.	.
Cc1cc(C)nc(SCc2csc(-c3ccccc3)n2)n1	.	.	.	99	.	.
O=C(CCn1c(=O)oc2ccccc21)n1c(=O)oc2ccccc21	.	.	.	96	.	.
COCc1cc(C)nc(N2CCN(c3ccccc3)CC2)c1C#N	.	.	.	95	.	.
O=C(COc1cccnc1[N+](=O)[O-])NCc1cccs1	.	.	.	.	.	.
Oc1c(/C=N/Nc2cccc3cccnc23)ccc2ccccc12	.	66	.	.	.	.
Cc1ccc(S(=O)(=O)N[C@@H](CO)C(=O)N[C@@H](Cc2ccc(O)cc2)C(=O)O)cc1	.	.	.	.	.	/
S=c1[nH]ncn1/N=C/c1cccc(Oc2ccccc2)c1	.	.	.	99	.	.
Cc1cc(Nc2ccc(N3CCC(C)CC3)cc2)n2ncnc2n1	.	.	.	90	.	.
Cc1ccc2c(c1)-n1c(nc3ccc(C)cc3c1=O)C(Cc1ccc(O)cc1)NC2=O (centres undefined)	.	/	.	.	/	/
Cc1ccccc1OCC(=O)NNC(=S)NC(=O)c1ccco1	.	.	.	98	.	.
COc1ccc(NC2CCCN(C(=O)CCN3Cc4ccccc4C3=O)C2)cc1 (centres undefined)	.	.	.	99.0	.	/
Nc1ccccc1Nc1cc(-c2ccccc2)nn1-c1cccc(Cl)c1	.	.	.	.	.	.
Cc1ccc(CNC(=O)CCc2c(C)nn(-c3ccc(N4CCOCC4)nn3)c2C)cc1	.	.	.	.	.	/
O=c1cc(NC2CCCCC2)[nH]c(=O)[nH]1	.	/	.	.	.	/
COc1cc(/C=N\NC(=O)c2c(C)nc3cc(C)ccn23)ccc1O	.	.	.	97	.	.
N#Cc1cnc(NCc2ccc(Cl)cc2Cl)nc1	.	.	.	.	.	/
O=S(=O)(Nc1ccc(N2CCCCC2)cc1)c1ccccc1F	.	.	.	99	.	.
O=C(O)c1ccc(Nc2nc3ccccc3nc2NS(=O)(=O)c2ccc(F)cc2)cc1	.	.	.	98	.	/
Cc1cccc(C)c1N1C(=O)CC(Sc2ccccc2N)C1=O (centres undefined)	/	/	/	/	.	/
COc1ccc(/C=N/Nc2nc(N3CCCC3)nc(N3CCCC3)n2)cc1O	.	.	.	99	.	.
Cc1nn(CC(=O)N/N=C/c2ccc3c(c2)OCO3)c(C)c1Br	.	50	.	.	.	.
Cn1c(C(=O)Nc2ccc3c(c2)OCO3)cc2c(=O)n(C)c3ccccc3c21	.	.	.	.	.	.
CC1(C(=O)NCCc2ccccc2)Cc2c(-c3cccc(C(F)(F)F)c3)ccnc2O1 (centres undefined)	/	/	/	/	.	/
COc1cc(/C=N/c2oc(C)c(C)c2C#N)cc(Br)c1O	.	.	.	.	.	/
SMILES	PREPL inh	SUMO HTRF inh	UBC13 inh	ALR H2O2 inh	Rin1-Abl PPI inh	RBBP9 inhibitor
C[C@H](CO)N1C[C@H](C)[C@@H](CN(C)Cc2ccc(C(=O)O)cc2)Oc2c(cccc2N(C)C)C1=O	.	/	.	.	.	/
N=c1c(S(=O)(=O)c2ccccc2)cc2c(=O)n3ccccc3nc2n1Cc1ccco1	.	50	.	.	.	.
Cc1ccn(Cc2n[nH]c(=S)n2Cc2ccccc2)n1	.	.	.	91.2	.	.
CN1C(=O)C2(NC(=O)c3ccccc3N2C)c2ccccc21 (centres undefined)	.	.	.	.	.	.
COC1(OC)N=C(NC(=O)Nc2ccccc2)C2(C#N)C(c3ccccc3)C12C#N (centres undefined)	.	.	.	98.8	.	.
Cc1cc(C(=O)N/N=C/c2ccc3c(c2)OCO3)c(C)o1	.	.	.	95	.	.
Cc1oc(-c2ccccc2)nc1CS(=O)CC(=O)NC1CCCCCC1 (centres undefined)	.	.	.	100	.	/
COc1ccc(C2SCC(=O)N2c2ccc(OC)cc2)cc1 (centres undefined)	.	.	.	.	.	/
